Measurements reported in PubChem BioAssay AID493015 (Southern Research Specialized Biocontainment Screening …, 2011).
Calls of active or inactive are those of the source.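 Rule for the calls: active = cell viability under 70% at any tested dose, a measure not printed in our tables; inactive = the rest.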

Tested on: HEp-2 cells, viability, luminescence (cytotoxicity counter-screen)
Test: HEp-2 viability loss, luminescent readout – cell-based, synthesized compounds, set 4, cytotoxicity control for RSV inhibitor project, dose response (AID 493015)
Method in brief: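 Assay system: HEp-2 cells | Amount: 10,595 cells per well | Read-out: CC50 from 4-parameter fit, bounds fixed 0 and 100 | Compound: 8-point 1:2 series, 50–0.39 µM, 0.5% DMSO | Signal: CellTiter-Glo luminescence | Incubation: Compound exposure of 6 days at 37 °C, 5% CO2 | Medium: DMEM/F12 plus heat-inactivated FBS | Benchmarks: Cell-only wells as reference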

Structure (SMILES)	CC50
O=C(Nc1ccccc1)[C@@H]1CCCN1S(=O)(=O)c1cccc2cccnc12	49 µM
COc1ccccc1CNC(=O)C1CCN(S(=O)(=O)c2cccc3nonc23)CC1	> 50 µM (inactive)
Cc1ccc2c(c1)CCN2C(=O)[C@@H]1CCCN1S(=O)(=O)c1cccc2cccnc12	18.1 µM
Cc1cccc(NC(=O)[C@@H]2CCCN2S(=O)(=O)c2cccc3cccnc23)c1	27.6 µM
CC(C)c1ccccc1NC(=O)[C@@H]1CCCN1S(=O)(=O)c1cccc2cccnc12	16.5 µM
